Results on ten compounds are retold here after ChEMBL document CHEMBL1158515, “Novel selective thiazoleacetic acids as CRTH2 antagonists developed from in silico derived hits. Part 1” (Bioorg Med Chem Lett, 2010).

As a reminder, the pIC50 is the negative decadic logarithm of the IC50, by convention in mol/L.

pIC50: −log10 of the molar value.

For assay [1], the target named is T1, Prostaglandin D2 receptor 2 (Homo sapiens, UniProt Q9Y5Y4).
T1 sequence (Q9Y5Y4 whole entry): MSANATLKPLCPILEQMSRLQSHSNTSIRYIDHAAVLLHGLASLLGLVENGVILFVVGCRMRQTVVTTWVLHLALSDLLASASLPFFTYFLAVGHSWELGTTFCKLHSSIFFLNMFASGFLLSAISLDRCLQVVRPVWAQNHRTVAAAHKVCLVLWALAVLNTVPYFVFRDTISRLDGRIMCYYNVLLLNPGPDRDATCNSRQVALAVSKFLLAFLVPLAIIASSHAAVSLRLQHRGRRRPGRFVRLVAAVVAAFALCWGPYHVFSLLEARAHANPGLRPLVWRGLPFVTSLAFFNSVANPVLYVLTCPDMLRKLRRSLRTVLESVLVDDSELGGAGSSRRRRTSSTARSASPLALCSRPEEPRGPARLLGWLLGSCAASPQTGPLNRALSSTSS
In words: Antagonist activity at human CRTH2 receptor expressed in HEK285-7 cells assessed as inhibition of beta arrestin translocation by bioluminescence resonance energy transfer assay. It is filed as functional, cell-based. Put shortly: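 BRET2 readout in HEK385-7 cells transfected with CRTH2 (GFP2-β-arrestin2 acceptor, receptor-Rluc donor). Cells preincubated with antagonist 5 min with shaking, then PGD₂ added at a level eliciting about 75–80% of maximal agonist response, 5 min more. DeepBlueC coelenterazine injected; emission read 5 s later at 400 and 515 nm; signal = 515/400 ratio. IC50 derived.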

Assay [2] deals with T1, Prostaglandin D2 receptor 2. Put plainly: Displacement of[3H]PGD2 from human CRTH2 receptor expressed in african green monkey COS7 cells. It is filed as cell-based, COS-7. Put shortly:
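Equilibrium competition binding against [³H]PGD₂ on stably transfected COS7 cells expressing human CRTH2. Nonspecific binding defined with […] unlabelled PGD₂. IC50 reported.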

The target of assay [3] is T2, Prostaglandin D2 receptor 2 (Homo sapiens) (UniProt Q9Y5Y4).
T2 sequence (whole entry): T1 sequence (Q9Y5Y4 whole entry)
In words: Antagonist activity at human CRTH2 receptor expressed in HEK285-7 cells assessed as inhibition of beta arrestin translocation by bioluminescence resonance energy transfer assay relative to control. Format: functional, cell-based. Put shortly:
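Same BRET2 β-arrestin2 translocation format in CRTH2-transfected HEK385-7 cells: 5 min antagonist preincubation, then PGD₂ at about 75–80% of maximal agonist efficacy for 5 min, DeepBlueC coelenterazine, 515/400 nm ratio. Value is antagonist efficacy expressed as percent.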

Regarding `O=C(O)Cc1sc(-c2ccccc2)nc1-c1ccc(Cl)cc1` [FENTIAZAC], the negative-log IC50 (pIC50) in assay [1] is 6.02; in assay [2], 6.26. Also, in assay [3], the Efficacy is more than 70%.

For the compound `O=C(O)Cc1sc(Cc2ccc(Cl)cc2)nc1-c1ccc(Cl)cc1`, the negative-log IC50 (pIC50) is 6.66 in assay [1] and 7.30 in assay [2]. Also, the Efficacy in assay [3] was more than 70%.

For the compound `COc1ccccc1Nc1nc(-c2ccc(Cl)cc2)c(CC(=O)O)s1`, the pIC50 in assay [1] was 6.14; in assay [2], 6.35. In assay [3], the Efficacy is more than 70%.

In the case of `O=C(O)Cc1sc(Nc2ccc3ccccc3c2)nc1-c1ccc(Br)cc1`, the figures for the pIC50 in assay [1] and in assay [2] were 6.43 and 6.66, respectively. Also, the Efficacy in assay [3] is more than 70%.

Consider `O=C(O)Cc1sc(-c2ccc(Oc3ccccc3)cc2)nc1-c1ccc(Cl)cc1`, for which the negative logarithm of the IC50 (pIC50) in assay [1] was 5.89; in assay [2], 7.03. For the same compound, the Efficacy in assay [3] was more than 70%.

In the case of `COc1cccc(-c2ccccc2Cc2nc(-c3ccc(F)cc3)c(CC(=O)O)s2)c1`, the negative logarithm of the IC50 (pIC50) in assay [1] is 6.41; in assay [2] it was 7.40. Moreover, the Efficacy in assay [3] was more than 70%.

Consider `O=C(O)Cc1sc(Nc2ccc3ccccc3c2)nc1-c1ccc(Oc2ccccc2)cc1`, for which the figures for the pIC50 in assay [1] and in assay [2] were 6.59 and 7.03, respectively. Also, in assay [3], the Efficacy was 20%.

As for `O=C(O)Cc1sc(Cc2ccccc2Oc2ccccc2)nc1-c1ccc(Cl)cc1`, the pIC50 was less than 4.00 in assay [1] and 6.80 in assay [2]. The Efficacy in assay [3] is more than 70%.

`CCc1ccc(-c2nc(-c3ccccc3)sc2CC(=O)O)cc1`: the pIC50 was 6.46 in assay [1] and 5.89 in assay [2]. In assay [3], the Efficacy came out at 50%.

Take `Cc1ccc(Nc2nc(-c3ccc(Cl)cc3)c(CC(=O)O)s2)cc1`: the negative-log IC50 (pIC50) is 6.25 in assay [1] and 6.12 in assay [2]. In addition, the Efficacy in assay [3] was more than 70%.
